A1 apoptosis 2 – blocks A1, raising caspase activity; MEF A1-2A-BIM cells, caspase-Glo luminescence, 3 h; percent of clofoctol response, DMSO zero; 24,000 tested, under 10 active; caspase activation, % (test concentration not listed); in the data active = caspase activation above about 5.9%
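Test system – A1-2A-BIM-expressing MEF cells · Input – 2500 cells/well · Medium – RPMI-1640 growth medium with 10% FBS · Compound dosing – 50 nL pinned compound · Timing – 3 h compound exposure at 37 °C · Technique – Caspase-Glo luminescence (DEVD substrate) · Evaluation – Caspase-3/7 activity from luminescence increase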
T cruzi HTS – blocks T. cruzi growth inside host cells | activity score (inhibition), % at 5.01 µM | AID 651903 | 22,000 tested, 4.9% active | intracellular Trypanosoma cruzi in host cells, plate reader; in the data active = activity score above about 55%;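 also: parasites and compound incubated about four days before reading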
INS-1E ATP HTS – rescue of cytokine-induced death in INS-1E beta cells. INS-1E cytokine-induced death, ATP luminescence, 48 h; normalised: neutral wells 0, positive control 100. protection from cytokine-induced ATP loss, % at 10 µM. 20,000 tested, 0.1% active. AID 488910;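 active = mean replicate protection from cytokine-induced ATP loss at least 50% and at least 75% of replicates each reaching 50%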
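Assay system: INS-1E rat cells / Quantity: 8000 cells per well / Medium: RPMI without phenol red, 5% FBS / Probe or stimulus: three-cytokine cocktail (IFN-γ, TNF-α, IL-1β) / Dosing: one compound concentration, pin transfer / Timing: 48 h co-treatment, 10 min post-lysis read / Technique: CellTiter-Glo luminescence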
Hits are given with their value. This is one part of a sample in which hits are shown more often than they occur.

How did C[C@@H]1CN([C@@H](C)CO)C(=O)Cc2cc(NC(=O)Cc3cn(C)c4ccccc34)ccc2O[C@@H]1CN(C)S(=O)(=O)c1ccc(Cl)cc1 do in these assays?
T cruzi HTS: inactive; INS-1E ATP HTS: inactive

What do the screens show for `C[C@@H]1CN([C@H](C)CO)C(=O)Cc2cc(NC(=O)CCC(F)(F)F)ccc2O[C@H]1CN(C)Cc1ccc(C(F)(F)F)cc1`?
T cruzi HTS: inactive; INS-1E ATP HTS: inactive

How did C[C@@H]1CN([C@H](C)CO)C(=O)Cc2cc(NC(=O)Nc3ccc(C(F)(F)F)cc3)ccc2O[C@H]1CN(C)Cc1ccncc1 do in these assays?
A1 apoptosis 2: inactive; T cruzi HTS: inactive; INS-1E ATP HTS: inactive

Results for COc1ccc(NC(=O)Nc2ccc3c(c2)CC(=O)N([C@H](C)CO)C[C@H](C)[C@@H](CN(C)Cc2ccc(C(=O)O)cc2)O3)cc1 ?
A1 apoptosis 2: inactive

Results for C[C@H]1CN([C@@H](C)CO)C(=O)c2cc(NC(=O)Nc3cccc4ccccc34)ccc2O[C@H]1CN(C)Cc1ccc2c(c1)OCO2 ?
A1 apoptosis 2: inactive; T cruzi HTS: 61; INS-1E ATP HTS: inactive

What do the screens show for `COc1ccc(S(=O)(=O)N(C)C[C@H]2Oc3c(NC(=O)Nc4c(C)noc4C)cccc3C(=O)N([C@@H](C)CO)C[C@@H]2C)cc1`?
A1 apoptosis 2: inactive; T cruzi HTS: inactive; INS-1E ATP HTS: inactive

Results for C[C@H]1CN([C@@H](C)CO)C(=O)c2cc(NC(=O)Nc3cccc4ccccc34)ccc2O[C@@H]1CN(C)Cc1ccc(Cl)c(Cl)c1 ?
A1 apoptosis 2: inactive; T cruzi HTS: 65.1; INS-1E ATP HTS: inactive

Results for COc1ccc(NC(=O)Nc2cccc3c2O[C@@H](CN(C)Cc2ccc(C(=O)Nc4ccccc4N)cc2)[C@@H](C)CN([C@@H](C)CO)C3=O)cc1 ?
A1 apoptosis 2: inactive; T cruzi HTS: inactive; INS-1E ATP HTS: inactive

What do the screens show for `O=C(O)CCCCCC(=O)N/N=C/c1cc(Br)cs1`?
A1 apoptosis 2: inactive; T cruzi HTS: inactive; INS-1E ATP HTS: inactive

Results for C[C@H](CO)N1C[C@H](C)[C@H](CN(C)S(=O)(=O)c2ccc(F)cc2)Oc2c(NC(=O)CCCCCC(=O)Nc3ccccc3N)cccc2C1=O ?
T cruzi HTS: 63.4; INS-1E ATP HTS: inactive

How did Cc1noc(C)c1S(=O)(=O)Nc1ccc2c(c1)CC(=O)N([C@H](C)CO)C[C@H](C)[C@@H](CN(C)C(=O)NC1CCCCC1)O2 do in these assays?
A1 apoptosis 2: inactive

Results for C[C@@H]1CN([C@@H](C)CO)C(=O)c2cc(NC(=O)C3CCCCC3)ccc2O[C@@H](C)CCCCO[C@H]1CN(C)C(=O)C1CCCCC1 ?
A1 apoptosis 2: inactive

What do the screens show for `C[C@@H]1CN([C@H](C)CO)C(=O)c2cccc(NC(=O)c3ccncc3)c2O[C@@H]1CN(C)Cc1ccc(Oc2ccccc2)cc1`?
A1 apoptosis 2: inactive; T cruzi HTS: 81.0; INS-1E ATP HTS: inactive

What do the screens show for `Cc1ccc(S(=O)(=O)Nc2ccc3c(c2)C(=O)N([C@H](C)CO)C[C@H](C)[C@@H](CN(C)C(=O)c2ccccc2)OCCCC[C@@H](C)O3)cc1`?
A1 apoptosis 2: inactive; T cruzi HTS: inactive; INS-1E ATP HTS: inactive

How did C[C@@H]1CN([C@H](C)CO)C(=O)Cc2cc(NC(=O)C3CCCCC3)ccc2O[C@H]1CN(C)Cc1ccc(-c2ccccc2)cc1 do in these assays?
A1 apoptosis 2: inactive; T cruzi HTS: 57.4; INS-1E ATP HTS: inactive

How did COc1ccc(NC(=O)N(C)C[C@H]2Oc3c(NC(=O)C4CC4)cccc3C(=O)N([C@H](C)CO)C[C@H]2C)cc1 do in these assays?
T cruzi HTS: inactive; INS-1E ATP HTS: inactive

How did C[C@@H]1CN([C@H](C)CO)C(=O)Cc2cc(NC(=O)C3CC3)ccc2O[C@H]1CN(C)Cc1ccc(-c2ccccc2)cc1 do in these assays?
A1 apoptosis 2: inactive; T cruzi HTS: inactive; INS-1E ATP HTS: inactive

How did COc1ccc(CN(C)C[C@H]2Oc3c(NS(=O)(=O)c4ccc(F)cc4)cccc3C(=O)N([C@@H](C)CO)C[C@@H]2C)cc1 do in these assays?
A1 apoptosis 2: inactive; T cruzi HTS: inactive; INS-1E ATP HTS: inactive

How did CC(C)NC(=O)N(C)C[C@@H]1Oc2ccc(NC(=O)CCCCCC(=O)Nc3ccccc3N)cc2CC(=O)N([C@@H](C)CO)C[C@@H]1C do in these assays?
A1 apoptosis 2: inactive; T cruzi HTS: inactive; INS-1E ATP HTS: inactive

What do the screens show for `C[C@H](CO)N1C[C@H](C)[C@H](CN(C)C(=O)Nc2ccc3c(c2)OCO3)Oc2c(NC(=O)Nc3ccc(C(F)(F)F)cc3)cccc2C1=O`?
A1 apoptosis 2: inactive; T cruzi HTS: 62.6; INS-1E ATP HTS: inactive

High-throughput results (PubChem BioAssay)
